According to ChEMBL document CHEMBL4265926, “Synthesis and antibacterial activity evaluation of novel biaryloxazolidinone analogues containing a hydrazone moiety as promising antibacterial agents” (Eur J Med Chem, 2018):
≈ marks a conversion by molar mass, not a printed value.

Experiments:
Staphylococcus aureus [1] = assay: Antibacterial activity against Staphylococcus aureus ATCC 29213 by broth liquid microdilution method; type: functional
Outline: (§1)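 Isolates were identified on an automated MicroScan WalkAway 96 system. Susceptibility was tested by broth microdilution following CLSI guidelines. MIC was taken as the lowest concentration giving complete inhibition of bacterial growth. S. aureus ATCC 29213 served as the control strain.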

Enterococcus faecalis [2] = assay: Antibacterial activity against linezolid-resistant Enterococcus faecalis by broth liquid microdilution method; type: functional; outline: as §1
Staphylococcus aureus [3] = assay: Antibacterial activity against methicillin-sensitive Staphylococcus aureus by broth liquid microdilution method; type: functional; outline: as §1
Enterococcus faecium [4] = assay: Antibacterial activity against vancomycin-resistant Enterococcus faecium by broth liquid microdilution method; type: functional; outline: as §1
Staphylococcus aureus [5] = assay: Antibacterial activity against methicillin-resistant Staphylococcus aureus by broth liquid microdilution method; type: functional; outline: as §1
Enterococcus faecium [6] = assay: Antibacterial activity against vancomycin-resistant Enterococcus faecium clinical isolates by broth liquid microdilution method; type: functional; outline: as §1
Enterococcus faecalis [7] = assay: Antibacterial activity against linezolid-resistant Enterococcus faecalis clinical isolates by broth liquid microdilution method; type: functional; outline: as §1
Staphylococcus aureus [8] = assay: Antibacterial activity against methicillin-resistant Staphylococcus aureus clinical isolates by broth liquid microdilution method; type: functional; outline: as §1
Staphylococcus aureus [9] = assay: Antibacterial activity against methicillin-sensitive Staphylococcus aureus clinical isolates by broth liquid microdilution method; type: functional; outline: as §1
[10] = molecular target: T1, MAO-A (amine oxidase [flavin-containing] A) (Homo sapiens, UniProt P21397); assay: Inhibition of recombinant human MAOA expressed in baculovirus infected Sf9 insect cells at 30 uM using luciferin derived substrate pretreated for 15 mins followed by substrate addition and measured after 60 mins by luminescence assay relative to control; conditions: probe luciferin derived substrate
T1 sequence (P21397 whole entry): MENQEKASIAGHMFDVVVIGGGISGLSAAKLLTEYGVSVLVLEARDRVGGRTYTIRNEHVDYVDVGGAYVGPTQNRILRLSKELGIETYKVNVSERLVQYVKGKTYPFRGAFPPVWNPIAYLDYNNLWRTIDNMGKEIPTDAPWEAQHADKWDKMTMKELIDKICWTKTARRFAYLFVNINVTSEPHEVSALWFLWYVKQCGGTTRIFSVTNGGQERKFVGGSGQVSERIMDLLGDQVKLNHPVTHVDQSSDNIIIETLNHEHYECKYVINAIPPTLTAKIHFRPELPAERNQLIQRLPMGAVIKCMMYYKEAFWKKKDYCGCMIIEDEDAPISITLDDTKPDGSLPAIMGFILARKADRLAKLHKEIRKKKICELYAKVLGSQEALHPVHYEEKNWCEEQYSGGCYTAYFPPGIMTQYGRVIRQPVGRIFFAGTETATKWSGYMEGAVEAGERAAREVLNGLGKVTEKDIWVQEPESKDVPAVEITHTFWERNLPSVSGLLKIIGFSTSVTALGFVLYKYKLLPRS
Outline: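 Human recombinant MAO-A with MAO-Glo luminescent kit. Compounds in DMSO (final 1% DMSO) preincubated with enzyme 15 min at room temperature, then luciferin derivative substrate added and reacted 60 min at room temperature. Luciferase detection reagent added for 20 min before luminescence read. Buffer replacing enzyme served as 100% inhibition control and DMSO as no-inhibition control; percent inhibition calculated against both.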

Compound | MIC (Staphylococcus aureus [1]) [µg/mL] | MIC (Enterococcus faecalis [2]) [µg/mL] | MIC (Staphylococcus aureus [3]) [µg/mL] | MIC (Enterococcus faecium [4]) [µg/mL] | MIC (Staphylococcus aureus [5]) [µg/mL] | MIC (Enterococcus faecium [6]) [µg/mL] | MIC50 (Enterococcus faecium [6]) [µg/mL] | MIC90 (Enterococcus faecium [6]) [µg/mL] | MIC (Enterococcus faecalis [7]) [µg/mL] | MIC50 (Enterococcus faecalis [7]) [µg/mL] | MIC90 (Enterococcus faecalis [7]) [µg/mL] | MIC50 (Staphylococcus aureus [8]) [µg/mL] | MIC90 (Staphylococcus aureus [8]) [µg/mL] | MIC (Staphylococcus aureus [9]) [µg/mL] | MIC50 (Staphylococcus aureus [9]) [µg/mL] | MIC90 (Staphylococcus aureus [9]) [µg/mL] | inhibition at 1 h, 30 µM [10] [%]
CC(=O)NC[C@H]1CN(c2ccc(-c3ccc(/C=N/N4CCN(C(=O)OC(C)(C)C)CC4)cc3)c(F)c2)C(=O)O1 | > 2 | > 2 | > 2 | > 2 |  |  |  |  |  |  |  |  |  |  |  |  | 
CC(=O)NC[C@H]1CN(c2ccc(-c3ccc(/C=N/N4CCOCC4)cc3)c(F)c2)C(=O)O1 | 0.5 (≈ 1.14 µM) | 0.25 (≈ 0.568 µM) | 0.25 (≈ 0.568 µM) | 0.5 (≈ 1.14 µM) | 0.25 (≈ 0.568 µM) |  |  |  |  |  |  |  |  |  |  |  | 
CC(=O)NC[C@H]1CN(c2ccc(-c3ccc(/C=N/N4CCN(C(=O)c5ccncc5)CC4)cc3)c(F)c2)C(=O)O1 | 0.25 (≈ 0.459 µM) | 0.25 (≈ 0.459 µM) | 0.125 (≈ 0.23 µM) | 0.25 (≈ 0.459 µM) | 0.25 (≈ 0.459 µM) |  |  |  |  |  |  |  |  |  |  |  | 
CC(=O)NC[C@H]1CN(c2ccc(-c3ccc(/C=N/N4CCN(C(=O)c5ccc(Br)cc5)CC4)cc3)c(F)c2)C(=O)O1 | 0.125 (≈ 0.201 µM) | 0.125 (≈ 0.201 µM) | 0.125 (≈ 0.201 µM) | 0.125 (≈ 0.201 µM) | 0.125 (≈ 0.201 µM) |  |  |  |  |  |  |  |  |  |  |  | 
C=CCN1CCN(/N=C/c2ccc(-c3ccc(N4C[C@H](CNC(C)=O)OC4=O)cc3F)cc2)CC1 | 0.5 (≈ 1.04 µM) | 0.125 (≈ 0.261 µM) | 0.125 (≈ 0.261 µM) | 0.125 (≈ 0.261 µM) | 0.125 (≈ 0.261 µM) |  |  |  |  |  |  |  |  |  |  |  | 
CC(=O)NC[C@H]1CN(c2ccc(-c3ccc(/C=N/N4CCS(=O)(=O)CC4)cc3)c(F)c2)C(=O)O1 | 0.25 (≈ 0.512 µM) | 0.25 (≈ 0.512 µM) | 0.25 (≈ 0.512 µM) | 0.25 (≈ 0.512 µM) | 0.25 (≈ 0.512 µM) |  |  |  |  |  |  |  |  |  |  |  | 
CC(=O)NC[C@H]1CN(c2ccc(-c3ccc(/C=N/N4CCN(C(=O)c5ccccn5)CC4)cc3)c(F)c2)C(=O)O1 | 0.125 (≈ 0.23 µM) | 0.125 (≈ 0.23 µM) | 0.125 (≈ 0.23 µM) | 0.125 (≈ 0.23 µM) | 0.125 (≈ 0.23 µM) |  |  |  |  |  |  |  |  |  |  |  | 
CC(=O)NC[C@H]1CN(c2ccc(-c3ccc(/C=N/N4CCN(C(=O)c5ccccc5)CC4)cc3)c(F)c2)C(=O)O1 | 0.25 (≈ 0.46 µM) | 0.25 (≈ 0.46 µM) | 0.125 (≈ 0.23 µM) | 0.25 (≈ 0.46 µM) | 0.25 (≈ 0.46 µM) |  |  |  |  |  |  |  |  |  |  |  | 
COc1ccc(C(=O)N2CCN(/N=C/c3ccc(-c4ccc(N5C[C@H](CNC(C)=O)OC5=O)cc4F)cc3)CC2)cc1 | 0.125 (≈ 0.218 µM) | 0.125 (≈ 0.218 µM) | 0.125 (≈ 0.218 µM) | 0.125 (≈ 0.218 µM) | 0.125 (≈ 0.218 µM) |  |  |  |  |  |  |  |  |  |  |  | 
COC(=O)N1CCN(/N=C/c2ccc(-c3ccc(N4C[C@H](CNC(C)=O)OC4=O)cc3F)cc2)CC1 | 0.125 (≈ 0.251 µM) | 0.125 (≈ 0.251 µM) | 0.125 (≈ 0.251 µM) | 0.125 (≈ 0.251 µM) | 0.125 (≈ 0.251 µM) |  |  |  |  |  |  |  |  |  |  |  | 
CC(=O)NC[C@H]1CN(c2ccc(-c3ccc(/C=N/N4CCN(C(=O)C(F)(F)F)CC4)cc3)c(F)c2)C(=O)O1 | 0.125 (≈ 0.233 µM) | 0.125 (≈ 0.233 µM) | 0.125 (≈ 0.233 µM) | 0.125 (≈ 0.233 µM) | 0.125 (≈ 0.233 µM) |  |  |  |  |  |  |  |  |  |  |  | 
CC(=O)NC[C@H]1CN(c2ccc(-c3ccc(/C=N/N4CCNCC4)cc3)c(F)c2)C(=O)O1 | 0.0675 (≈ 0.154 µM) | 0.25 (≈ 0.569 µM) | 0.0675 (≈ 0.154 µM) | 0.25 (≈ 0.569 µM) | 0.0675 (≈ 0.154 µM) | 0.0625 to 0.5 (≈ 0.142 to 1.14 µM) | 0.25 (≈ 0.569 µM) | 0.5 (≈ 1.14 µM) | 0.0625 to 0.25 (≈ 0.142 to 0.569 µM) | 0.25 (≈ 0.569 µM) | 0.25 (≈ 0.569 µM) | 0.125 (≈ 0.284 µM) | 0.25 (≈ 0.569 µM) | 0.0625 to 0.25 (≈ 0.142 to 0.569 µM) | 0.125 (≈ 0.284 µM) | 0.25 (≈ 0.569 µM) | 84
CC(=O)NC[C@H]1CN(c2ccc(-c3ccc(/C=N/N4CCN(C(=O)c5ccc(F)cc5)CC4)cc3)c(F)c2)C(=O)O1 | 0.125 (≈ 0.223 µM) | 0.125 (≈ 0.223 µM) | 0.125 (≈ 0.223 µM) | 0.125 (≈ 0.223 µM) | 0.125 (≈ 0.223 µM) | 0.0625 to 0.5 (≈ 0.111 to 0.89 µM) | 0.25 (≈ 0.445 µM) | 0.5 (≈ 0.89 µM) | 0.0625 to 0.25 (≈ 0.111 to 0.445 µM) | 0.25 (≈ 0.445 µM) | 0.25 (≈ 0.445 µM) | 0.125 (≈ 0.223 µM) | 0.25 (≈ 0.445 µM) | 0.0625 to 0.25 (≈ 0.111 to 0.445 µM) | 0.25 (≈ 0.445 µM) | 0.25 (≈ 0.445 µM) | 89
CC(=O)NC[C@H]1CN(c2ccc(-c3ccc(/C=N/N4CCN(S(C)(=O)=O)CC4)cc3)c(F)c2)C(=O)O1 | 1 (≈ 1.93 µM) | 0.5 (≈ 0.966 µM) | 1 (≈ 1.93 µM) | 2 (≈ 3.86 µM) | 0.5 (≈ 0.966 µM) |  |  |  |  |  |  |  |  |  |  |  | 
CC(=O)NC[C@H]1CN(c2ccc(-c3ccc(/C=N/N4CCN(C(C)=O)CC4)cc3)c(F)c2)C(=O)O1 | 0.25 (≈ 0.519 µM) | 0.25 (≈ 0.519 µM) | 0.125 (≈ 0.26 µM) | 0.5 (≈ 1.04 µM) | 0.25 (≈ 0.519 µM) |  |  |  |  |  |  |  |  |  |  |  | 
